# The entries come from a sample that favours hits as a whole.
# Biofilm kill mix – mixtures killing C. albicans biofilm | inhibition, % at 7.6 µM | C. albicans biofilm persisters + clotrimazole, fluorescence viability; primary screen in compound mixtures of four per well | AID 1242 | 120,000 tested, 0.02% active;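 active = inhibition above 30.3% in the primary screen of four-compound pools, then above 30% when the compound was retested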;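 also: compounds exposed to preformed 24 h biofilms for 48 h; 0% = untreated biofilm control and 100% = clotrimazole plus chlorhexidine kill blank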
#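 System: C. albicans CAF4-2 wild-type biofilms; Medium: RPMI/MOPS medium, pH 7.0; Reagent: Clotrimazole, 50 µg/mL; Times: biofilm formation 24 h, compound exposure 48 h, 37 °C; Detection: 2-h Alamar Blue fluorescence, 535/590 nm excitation/emission; Evaluation: percent inhibition of biofilm viability.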
# ROMK mod – human ROMK K+ channel modulation, primary screen; Tet-inducible ROMK, thallium flux fluorescence; actives lie on both sides; B-score at 10 µM; 130,000 tested, 2% active;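 active = signal ratio slope over the read window, or its plate-corrected B-score, at least 3 SD from the plate mean, either direction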;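 also: B-score of the F/F0 ratio slope over 7 to 12 s after thallium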
# Target sequence (P48048 whole entry, looked up): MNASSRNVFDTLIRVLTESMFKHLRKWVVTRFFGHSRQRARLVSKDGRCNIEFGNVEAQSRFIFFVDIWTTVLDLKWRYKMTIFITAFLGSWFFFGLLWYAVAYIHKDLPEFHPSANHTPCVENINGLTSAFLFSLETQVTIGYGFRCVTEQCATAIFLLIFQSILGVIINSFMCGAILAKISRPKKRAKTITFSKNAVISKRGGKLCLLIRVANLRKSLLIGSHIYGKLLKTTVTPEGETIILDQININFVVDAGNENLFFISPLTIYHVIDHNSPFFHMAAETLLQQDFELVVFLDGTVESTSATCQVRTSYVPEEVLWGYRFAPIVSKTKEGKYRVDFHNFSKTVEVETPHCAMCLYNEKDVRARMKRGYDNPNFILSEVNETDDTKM
# ROMK retest – confirmation of human ROMK potassium channel modulators. shares compounds with ROMK mod. 3,000 tested, 54% active. normalized thallium flux (F/F0 slope) at 10 µM. AID 1917. ROMK thallium flux, fluorescence ratio; stronger effect = lower value;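 active = Flux at 10 µM at least 3 SD below or above vehicle control mean in one or both replicates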
# Starred values were filed as active, the others as inactive; ? = inconclusive; / = not tested or not shown.
SMILES,Biofilm kill mix,ROMK mod,ROMK retest
COc1ccccc1Oc1ccc(S(=O)(=O)NCc2ccccn2)cc1,/,-2.7*,0.0734
CCCCC[C@H](O)/C=C/C1=C(CCCCCCC(=O)O)C(=O)CC1,17.3,/,0.0805
NC(=O)C1CCN(c2ccc(C(F)(F)F)cn2)CC1,13.5,0.786,/
Cc1ccc(C(=O)N/C(=C\c2ccc(-c3cc(Cl)ccc3Cl)o2)C(=O)NCc2cccnc2)cc1,/,0.209,/
COc1ccc(Sc2ncnc3onc(C)c23)cc1,5.3,-0.543,/
COc1ccccc1Nc1nnc(C)c(=O)[nH]1,/,2.97*,0.0774
Cc1sc2nc(CN3CCCCC3)nc(N3CCN(C(=O)c4ccco4)CC3)c2c1C,16.7,1.6,/
O=c1[nH]c2ccc(NC(=S)NCCc3ccccc3)cc2[nH]1,17.1,/,/
Cc1cccc[n+]1CC(=O)/C=C1\N(C)c2ccccc2C1(C)C,31.8,/,/
Cc1cccnc1CN1CCN(Cc2nc(Cc3cccc(F)c3)no2)CC1,13.8,-0.0591,/
CN(C)c1nc(-c2cccs2)cc(C(F)(F)F)c1C#N,23.4,/,/
CCOC(=O)Cn1nc(-c2ccccc2)c2ccccc2c1=O,/,4.06*,0.0809
N=c1c2c(-c3ccccc3)c(-c3ccccc3)n(Cc3ccco3)c2ncn1Cc1ccccc1,/,-4.84*,/
Cc1cccc(-n2c(-c3cccc([N+](=O)[O-])c3)nc3nc4ccccc4nc32)c1,20.2,/,/
CCn1ncc(/C=N\NC(=O)c2ccc3c(c2)c(C)c(C)n3Cc2ccccc2)c1C,/,0.924,/
CCCC(c1nnnn1C(C)(C)CC)N(CCCO)Cc1cc2cc(C)cc(C)c2[nH]c1=O (stereo unspecified),/,-3.72*,0.0554*
CCN1C(=O)C(CC(=O)NC)N(NC(=O)c2ccccc2)C1=S (stereo unspecified),15.6,/,/
Cc1ccc2c(c1)nnn2C1CCN(C(=O)NCc2ccccc2)CC1,16.9,-0.0449,/
CC(C)C(c1nnnn1CC1CCCO1)N1CCN(Cc2ccc3c(c2)OCO3)CC1 (stereo unspecified),/,-1.43,/
O=C1CC(=O)C(n2cncn2)C(c2ccc(Cl)cc2)C1 (stereo unspecified),/,/,0.0809
CCOC(=O)C1=C(N)OC2=C(C(=O)CC(C)(C)C2)C1c1ccoc1 (stereo unspecified),/,-0.0991,/
N#CC1=C(N)C(C#N)(C#N)C2(CCC3(CC2)OCCO3)C2CC3(CC=C12)OCCO3 (stereo unspecified),/,0.675,/
C=CCn1c(SCC(=O)NCCCC(=O)OCC)nc2scc(-c3ccco3)c2c1=O,13.6,0.143,/
O=C(/C=C\c1cccs1)c1c(O)ccc2ccc(=O)oc12,6.7,-5.02*,0.0496*
CCCn1c(=O)c2c(C(F)(F)F)cc(-c3ccco3)nc2n(CCC)c1=O,/,0.617,/
SMILES,Biofilm kill mix,ROMK mod,ROMK retest
O=c1ccc(OCCOc2ccccc2)nn1-c1ccccc1,20.4,0.525,/
Cc1nc2ccccc2nc(=O)c1NNc1ccccc1,14.1,6.37*,?
Fc1ccccc1CSc1ncn[nH]1,14.6,0.438,/
O=C(CCSCc1ccc(Cl)cc1)NC1CCCC1,22.9,0.904,/
Cc1cc(Cl)c(S(=O)(=O)NCC2CCCO2)cc1OCC(=O)NC1CCCCC1 (stereo unspecified),/,-0.0504,/
CC(C)n1cc(NC(=O)c2cc(-c3ccccc3)on2)cn1,/,5.83*,/
COc1ccc(CN=C(C#N)C2=C(O)c3ccccc3C2=O)cc1,21.2,0.00564,/
S=C(NCc1ccccc1)NCc1ccc(CNC(=S)NCc2ccccc2)cc1,-0.8,-0.457,/
Clc1nc(Nc2ccc(N3CCOCC3)cc2)c2ccccc2n1,28.6,-0.932,/
CC(C)N1CCN(Cc2ccc3nsnc3c2)CC1CCO (stereo unspecified),10.8,0.155,/
CC1(C)CC(=O)C2=C(C1)NC(Nc1nc3ccccc3o1)=NC21CCCCC1,/,0.0419,/
O=C(NCc1ccccn1)C1CCN(Cc2cnn(-c3ccccc3)c2-n2cccc2)CC1,/,-0.233,/
COc1ccc2c(c1)CCC/C2=N\Nc1nc(C(=O)NN)cs1,12.6,-0.462,/
O=C(Nc1cccc(F)c1)C1CCN(C(=O)c2ccc(Br)cc2)CC1,/,-0.422,/
Cc1cc(Cl)c(S(=O)(=O)Nc2ccc3c(c2)OCCO3)cc1OCC(=O)NC1CCCCC1,/,-3.16*,0.0664*
Cc1[nH]n2cnnc2c(=O)c1Br,27.2,/,/
O=C(NCCC(=O)N1CCOCCOCCOCCOCC1)OCc1ccccc1,14.1,/,/
CC1(C)CC(=O)C2=C(C1)Oc1nc3ccccc3cc1C2C(C#N)C#N (stereo unspecified),/,-3.55*,0.0583*
CC1=C(C(=O)OCc2ccccc2)C(/C=C/c2ccccc2)N2C(=O)CCSC2=N1 (stereo unspecified),13.6,-4.92*,0.0829
Cc1cc(C)n(-c2nc(N(C)C)nc(N3CCOCC3)n2)n1,/,-0.00317,/
CN1C(=O)/C(=C/c2cn(CC(=O)N3CCCCC3)c3ccccc23)c2ccccc21,/,-2.19,/
CC(C)(C)NCC(O)COc1ccccc1C(C)(C)C (stereo unspecified),-2.9,-3.77*,0.0784
CC(NC(=O)CCCOc1ccc(Cl)cc1)c1ccccc1 (stereo unspecified),14.7,-1.24,/
Cc1ccc(CNC(=O)Cc2ccc(-n3c(=O)[nH]c4ccsc4c3=O)cc2)cc1,13.4,2.08,0.0953
Cc1cc(C(C)(C)C)oc1C(=O)N(CC(=O)NC1CCCC1)Cc1ccccc1Cl,/,/,0.0537*
SMILES,Biofilm kill mix,ROMK mod,ROMK retest
O=C1c2cccc3c(N4CCCCC4)ccc(c23)C(=O)N1c1ccccc1O,10.3,-5.18*,0.0505*
CCC1CCCCN1C(=O)c1sc2nc(C)nc(N(CC)CC)c2c1C (stereo unspecified),1.7,-3.69*,0.0585*
Cc1ccc(C(=O)c2no[n+]([O-])c2C(=O)c2ccc(C)cc2)cc1,-4.0,-5.08*,/
CCOC(=O)C1=C(N)OC2=C(C(=O)CC(C)(C)C2)C1c1cc(CSc2nnnn2C)cs1 (stereo unspecified),9.1,-4.09*,?
CCCCCc1cc(O)c2c(C)cc(=O)oc2c1,/,/,0.0546*
O=[N+]([O-])c1ccc2c(c1)nc1n2CCN(c2ccccc2)C1,22.2,/,0.0724
CCC(=O)N1CCc2cc(S(=O)(=O)CCC(=O)Nc3nc(C)cs3)ccc21,/,1.27,/
O=C(CN1CCN(CCOCCO)CC1)N1c2ccccc2Sc2ccc(Cl)cc21,/,-0.367,/
NC1=NS(=O)(=O)NC1c1ccc(Br)cc1 (stereo unspecified),1.4,0.853,/
CCCn1c(=O)c2c(C(=O)OCC)cc(-c3ccco3)nc2n(CCC)c1=O,/,-3.82*,0.0635*
CCCCC[C@H](O)/C=C/[C@@H]1[C@@H](CCCCCCC(=O)O)[C@@H](O)C[C@H]1O,9.3,/,/
CCOC(=O)c1c(NC(=O)CC2SC(=NC)N(C)C2=O)sc(C)c1C (stereo unspecified),/,0.784,/
O=C1NN(c2ccccc2)C(=O)/C1=C\c1ccc(-c2cc([N+](=O)[O-])ccc2O)o1,31.8,/,0.0538*
COc1ccc(Cl)cc1NC(=O)N1CCC(C)CC1,34.6,-0.248,/
Cc1onc(-c2ccccc2Cl)c1C(=O)Nc1nc2ccc(S(C)(=O)=O)cc2s1,6.6,/,/
